Reference: ChEMBL document CHEMBL1806360, “Synthesis and biological evaluation of conformationally flexible as well as restricted dimers of monastrol and related dihydropyrimidones” (Eur J Med Chem, 2011)
Converted amounts (≈) assume the structure as drawn. The source made the active and inactive calls. No cut-off for these calls is given here.

What was measured:
HT-29 = test: Cytotoxicity against human HT-29 cells after 48 hrs by MTT assay; assay type: functional, cell-based; settings: HT-29, 48 h
MCF7 = test: Cytotoxicity against human MCF7 cells after 48 hrs by MTT assay; assay type: functional, cell-based; settings: MCF7, 48 h
Outline: (§1)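 MTT assay. Medium with 10% FBS and 2 mM L-glutamine was DMEM for A431 and Colo-205, RPMI for A549, and MEM for MCF-7. Cultures were preincubated 24 h at 37 °C, 5% CO2. 1 × 10⁴ cells (trypan blue count) were exposed to 200, 100, 50, 25 and 10 concentration levels for 48 h at 37 °C. MTT was added for 4 h, formazan dissolved in DMSO, and A570 read. IC50 was curve-fitted from viability versus untreated cells, three experiments.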

A-431 = test: Cytotoxicity against human A431 cells after 48 hrs by MTT assay; assay type: functional, cell-based; settings: A-431, 48 h; outline: as §1
A549 = test: Cytotoxicity against human A549 cells after 48 hrs by MTT assay; assay type: functional, cell-based; settings: A549, 48 h; outline: as §1
COLO 205 = test: Cytotoxicity against human COLO205 cells after 48 hrs by MTT assay; assay type: functional, cell-based; settings: COLO 205, 48 h; outline: as §1
Klebsiella pneumoniae [1] = test: Antibacterial activity against Klebsiella pneumoniae assessed as zone of inhibition at 100 ug/ml by agar plate method; assay type: functional; settings: read-out: IZ
Outline: (§2)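 Well diffusion on Mueller-Hinton agar. Inoculum from 3–5 colonies was grown in nutrient broth and adjusted to 0.5 McFarland (about 1 × 10⁸ CFU/mL), then swabbed over the plate. Compounds were dissolved in DMSO and added to duplicate 6 mm wells. Plates were incubated 18 h at 37 °C, and inhibition zone diameter was read to the nearest mm. Ciprofloxacin was the positive control and DMSO the negative control.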

Escherichia coli [2] = test: Antibacterial activity against Escherichia coli assessed as zone of inhibition at 100 ug/ml by agar plate method; assay type: functional; settings: read-out: IZ; outline: as §2
[3] = system: Staphylococcus epidermidis; test: Antibacterial activity against Staphylococcus epidermidis assessed as zone of inhibition at 50 ug/ml by agar plate method; assay type: functional, organism-based; outline: as §2
[4] = system: Staphylococcus epidermidis; test: Antibacterial activity against Staphylococcus epidermidis assessed as zone of inhibition at 100 ug/ml by agar plate method; assay type: functional; settings: read-out: IZ; outline: as §2
Staphylococcus aureus = test: Antibacterial activity against Staphylococcus aureus assessed as zone of inhibition at 100 ug/ml by agar plate method; assay type: functional; settings: read-out: IZ; outline: as §2
Nucleic Acid = test: Binding affinity to calf thymus DNA assessed as change in melting temperature at compound to DNA ratio of 1:5 after 18 hrs at pH 7; assay type: nucleic-acid assay; settings: Bos taurus
Outline: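 Thermal melting of calf thymus DNA in 10 mM sodium phosphate with 1 mM Na2EDTA, pH 7.00. Compound was added from DMSO stock at a fixed 1:5 compound:DNA molar ratio. The mix was incubated 18 h at 37 °C, then A260 was monitored while heating at 1 °C/min over 40–90 °C. ΔTm is relative to DNA alone.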

Bacillus subtilis [5] = test: Antibacterial activity against Bacillus subtilis assessed as zone of inhibition at 100 ug/ml by agar plate method; assay type: functional; settings: read-out: IZ; outline: as §2
Bacillus subtilis [6] = test: Antibacterial activity against Bacillus subtilis assessed as zone of inhibition at 50 ug/ml by agar plate method; assay type: functional, organism-based; outline: as §2
Escherichia coli [7] = test: Antibacterial activity against Escherichia coli assessed as zone of inhibition at 50 ug/ml by agar plate method; assay type: functional, organism-based; outline: as §2
Klebsiella pneumoniae [8] = test: Antibacterial activity against Klebsiella pneumoniae assessed as zone of inhibition at 50 ug/ml by agar plate method; assay type: functional, organism-based; outline: as §2
Pseudomonas aeruginosa = test: Antibacterial activity against Pseudomonas aeruginosa assessed as zone of inhibition at 100 ug/ml by agar plate method; assay type: functional; settings: read-out: IZ; outline: as §2

ΔTm (Nucleic Acid) [°C]	SMILES	IC50 (HT-29) [µg/mL]	IC50 (MCF7) [µg/mL]	IC50 (A-431) [µg/mL]	IC50 (A549) [µg/mL]	IC50 (COLO 205) [µg/mL]	zone of inhibition at 100 µg/mL (Klebsiella pneumoniae [1]) [mm]	zone of inhibition at 100 µg/mL (Escherichia coli [2]) [mm]	Activity [3]	zone of inhibition at 100 µg/mL [4] [mm]	zone of inhibition at 100 µg/mL (Staphylococcus aureus) [mm]	zone of inhibition at 100 µg/mL (Bacillus subtilis [5]) [mm]	Activity (Bacillus subtilis [6])	Activity (Escherichia coli [7])	Activity (Klebsiella pneumoniae [8])	zone of inhibition at 100 µg/mL (Pseudomonas aeruginosa) [mm]
	CCOC(=O)C1=C(C)NC(=S)NC1c1cccc(OCCCCCOc2cccc(C3NC(=S)NC(C)=C3C(=O)OCC)c2)c1 (centres undefined)	> 200	178 (≈ 273 µM)	74 (≈ 113 µM)	> 200	190 (≈ 291 µM)										
2.5	CCOC(=O)C1=C(C)NC(=S)NC1c1cccc(OC/C=C/COc2cccc(C3NC(=S)NC(C)=C3C(=O)OCC)c2)c1 (centres undefined)	> 200	175 (≈ 275 µM)	185 (≈ 291 µM)	> 200	> 200	8	10	inactive	18	8	12	inactive	inactive	inactive	15
2.8	COC(=O)[C@@H]1CCCN1C(=O)C1=C(C)NC(=S)NC1c1ccc(OC/C=C/COc2ccc(C3NC(=S)NC(C)=C3C(=O)N3CCC[C@H]3C(=O)OC)cc2OC)c(OC)c1 (some centres undefined)	> 200	60 (≈ 69.5 µM)	34 (≈ 39.4 µM)	158 (≈ 183 µM)	69 (≈ 80 µM)										
	COC(=O)[C@@H]1CCCN1C(=O)C1=C(C)NC(=S)NC1c1ccc(OCCCOc2ccc(C3NC(=S)NC(C)=C3C(=O)N3CCC[C@H]3C(=O)OC)cc2OC)c(OC)c1 (some centres undefined)	> 200	140 (≈ 165 µM)	165 (≈ 194 µM)	180 (≈ 212 µM)	92 (≈ 108 µM)										
	COC(=O)[C@@H]1CCCN1C(=O)C1=C(C)NC(=S)NC1c1ccc(OCCCCOc2ccc(C3NC(=S)NC(C)=C3C(=O)N3CCC[C@H]3C(=O)OC)cc2OC)c(OC)c1 (some centres undefined)	> 200	169 (≈ 195 µM)	190 (≈ 220 µM)	> 200	154 (≈ 178 µM)										
	CCOC(=O)C1=C(C)NC(=S)NC1c1cccc(OC/C=C\COc2cccc(C3NC(=S)NC(C)=C3C(=O)OCC)c2)c1 (centres undefined)	> 200	49 (≈ 76.9 µM)	190 (≈ 298 µM)	154 (≈ 242 µM)	64 (≈ 101 µM)	8	8	inactive	12	15	10	inactive	inactive	inactive	18
4.1	COC(=O)[C@@H]1CCCN1C(=O)C1=C(C)NC(=S)NC1c1ccc(OC/C=C\COc2ccc(C3NC(=S)NC(C)=C3C(=O)N3CCC[C@H]3C(=O)OC)cc2OC)c(OC)c1 (some centres undefined)	> 200	175 (≈ 203 µM)	183 (≈ 212 µM)	> 200	> 200										
	COC(=O)[C@@H]1CCCN1C(=O)C1=C(C)NC(=S)NC1c1cccc(OCCCCCOc2cccc(C3NC(=S)NC(C)=C3C(=O)N3CCC[C@H]3C(=O)OC)c2)c1 (some centres undefined)	> 200	34 (≈ 41.5 µM)	159 (≈ 194 µM)	184 (≈ 225 µM)	71 (≈ 86.7 µM)										
3.2	CCOC(=O)C1=C(C)NC(=S)NC1c1ccc(OC/C=C/COc2ccc(C3NC(=S)NC(C)=C3C(=O)OCC)cc2OC)c(OC)c1 (centres undefined)	> 200	35 (≈ 50.2 µM)	185 (≈ 265 µM)	165 (≈ 237 µM)	90 (≈ 129 µM)										
